Test results from ChEMBL document CHEMBL2390915, “Synthesis and biological evaluation of arctigenin ester and ether derivatives as activators of AMPK” (Bioorg Med Chem, 2013).

tested on: L6; assay: Activation of AMPK in rat L6 cells assessed as phosphorylated protein level at 40 uM after 30 mins by Western blot analysis relative to arctigenin; type: cell-based
Method in brief: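 L6 myoblasts kept in DMEM + 10% FBS at 37 °C, 5% CO2, then differentiated to myotubes in DMEM + 2% horse serum once 90% confluent. Cells exposed to 40 µM compound for 30 min. Lysates (Tris-HCl pH 7.5, NaCl, Na3VO4, Triton X-100, protease inhibitors) immunoblotted for phospho-AMPK and total AMPK by chemiluminescence. Band intensity × area normalized to total AMPK; three independent experiments.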

SMILES | fold change (FC)
COc1ccc(C[C@H]2COC[C@@H]2Cc2ccc(OC(=O)c3ccco3)c(OC)c2)cc1OC | 0.41
COc1ccc(C[C@H]2COC[C@@H]2Cc2ccc(OC(C)=O)c(OC)c2)cc1OC | 0.26
COc1ccc(CCCOc2ccc(C[C@H]3C(=O)OC[C@@H]3Cc3ccc(OC)c(OC)c3)cc2OC)cc1OC | 0.71
COc1ccc(C[C@H]2COC[C@@H]2Cc2ccc(OC(=O)CC(C)C)c(OC)c2)cc1OC | 0.25
COc1ccc(C[C@H]2COC[C@@H]2Cc2ccc(OC(=O)c3cccnc3)c(OC)c2)cc1OC | 0.71
COc1cccc(CCOc2ccc(C[C@H]3COC[C@@H]3Cc3ccc(OC)c(OC)c3)cc2OC)c1 | 1.33
COc1ccc(C[C@H]2COC(=O)[C@@H]2Cc2ccc(OC(=O)CC(C)(C)C)c(OC)c2)cc1OC | 0.32
COc1ccc(CC(=O)Oc2ccc(C[C@H]3C(=O)OC[C@@H]3Cc3ccc(OC)c(OC)c3)cc2OC)cc1OC | 0.69
COc1ccc(C[C@H]2COC(=O)[C@@H]2Cc2ccc(OC(=O)c3ccc(C)cc3)c(OC)c2)cc1OC | 0.46
COc1ccc(C[C@H]2COC[C@@H]2Cc2ccc(OC(=O)C3CCCCC3)c(OC)c2)cc1OC | 0.23
COc1ccc(CCOc2ccc(C[C@H]3C(=O)OC[C@@H]3Cc3ccc(OC)c(OC)c3)cc2OC)cc1OC | 0.93
COc1ccc(CCOc2ccc(C[C@H]3COC[C@@H]3Cc3ccc(OC)c(OC)c3)cc2OC)cc1OC | 1.45
CCOc1ccc(C[C@H]2C(=O)OC[C@@H]2Cc2ccc(OC)c(OC)c2)cc1OC | 0.14
COc1ccc(C[C@H]2COC(=O)[C@@H]2Cc2ccc(OC(=O)C3CC3)c(OC)c2)cc1OC | 0.62
COc1ccc(C[C@H]2COC(=O)[C@@H]2Cc2ccc(OC(=O)c3ccccc3)c(OC)c2)cc1OC | 0.81
COc1ccc(C(=O)Oc2ccc(C[C@H]3COC[C@@H]3Cc3ccc(OC)c(OC)c3)cc2OC)cc1 | 0.25
COc1cccc(CCOc2ccc(C[C@H]3C(=O)OC[C@@H]3Cc3ccc(OC)c(OC)c3)cc2OC)c1 | 0.69
COc1ccc(C[C@H]2COC[C@@H]2Cc2ccc(OCCc3ccc(F)c(F)c3)c(OC)c2)cc1OC | 0.91
COc1ccc(C[C@H]2COC(=O)[C@@H]2Cc2ccc(OC(=O)c3ccc(F)cc3)c(OC)c2)cc1OC | 0.63
COc1ccc(C[C@H]2COC(=O)[C@@H]2Cc2ccc(OCCc3ccccc3F)c(OC)c2)cc1OC | 0.34
CCc1cncc(CCOc2ccc(C[C@H]3COC[C@@H]3Cc3ccc(OC)c(OC)c3)cc2OC)c1 | 0.64

SMILES | fold change (FC)
COc1ccc(C[C@H]2COC(=O)[C@@H]2Cc2ccc(OCCc3ccccc3)c(OC)c2)cc1OC | 0.2
COc1ccc(C[C@H]2COC(=O)[C@@H]2Cc2ccc(OCCc3ccc(F)cc3)c(OC)c2)cc1OC | 0.35
COc1ccc(C[C@H]2COC(=O)[C@@H]2Cc2ccc(OC(=O)C(C)C)c(OC)c2)cc1OC | 0.82
CCCCC(=O)Oc1ccc(C[C@H]2C(=O)OC[C@@H]2Cc2ccc(OC)c(OC)c2)cc1OC | 1.16
COc1ccc(CCOc2ccc(C[C@H]3C(=O)OC[C@@H]3Cc3ccc(OC)c(OC)c3)cc2OC)cc1 | 0.32
CCCC(=O)Oc1ccc(C[C@H]2COC[C@@H]2Cc2ccc(OC)c(OC)c2)cc1OC | 0.25
CCOc1ccc(CCOc2ccc(C[C@H]3C(=O)OC[C@@H]3Cc3ccc(OC)c(OC)c3)cc2OC)cc1OCC | 0.34
COc1ccc(C[C@H]2COC(=O)[C@@H]2Cc2ccc(OC(C)=O)c(OC)c2)cc1OC | 1.11
COc1cc(C[C@H]2COC[C@@H]2Cc2ccc(OC)c(OC)c2)ccc1O | 0.49
C/C=C/C(=O)Oc1ccc(C[C@H]2C(=O)OC[C@@H]2Cc2ccc(OC)c(OC)c2)cc1OC | 0.86
COc1ccc(COc2ccc(C[C@H]3C(=O)OC[C@@H]3Cc3ccc(OC)c(OC)c3)cc2OC)cc1OC | 0.36
COc1ccc(C[C@H]2COC[C@@H]2Cc2ccc(OCCc3cccnc3)c(OC)c2)cc1OC | 0.81
COCCOc1ccc(C[C@H]2C(=O)OC[C@@H]2Cc2ccc(OC)c(OC)c2)cc1OC | 0.17
COc1ccc(C[C@H]2COC(=O)[C@@H]2Cc2ccc(OCCc3ccc(C(C)(C)C)cc3)c(OC)c2)cc1OC | 0.09
COc1cc(CCOc2ccc(C[C@H]3COC[C@@H]3Cc3ccc(OC)c(OC)c3)cc2OC)cc(OC)c1 | 0.68
COc1ccc(C[C@H]2COC(=O)[C@@H]2Cc2ccc(OC(=O)c3ccc(OC)c(OC)c3)c(OC)c2)cc1OC | 0.3
COc1cccc(C(=O)Oc2ccc(C[C@H]3COC[C@@H]3Cc3ccc(OC)c(OC)c3)cc2OC)c1 | 0.82
COc1ccc(C[C@H]2COC(=O)[C@@H]2Cc2ccc(OC(=O)c3cccnc3)c(OC)c2)cc1OC | 0.87
COc1ccc(C[C@H]2COC[C@@H]2Cc2ccc(OCCc3cc(OC)c(OC)c(OC)c3)c(OC)c2)cc1OC | 1.25
COc1ccc(C[C@H]2COC(=O)[C@@H]2Cc2ccc(OCCc3cc(OC)c(OC)c(OC)c3)c(OC)c2)cc1OC | 0.57
COc1ccc(C[C@H]2COC(=O)[C@@H]2Cc2ccc(OC(=O)CC(C)C)c(OC)c2)cc1OC | 0.48

SMILES | fold change (FC)
COc1ccccc1CCOc1ccc(C[C@H]2C(=O)OC[C@@H]2Cc2ccc(OC)c(OC)c2)cc1OC | 0.32
COc1cccc(C(=O)Oc2ccc(C[C@H]3C(=O)OC[C@@H]3Cc3ccc(OC)c(OC)c3)cc2OC)c1 | 0.64
COc1ccc(C[C@H]2COC(=O)[C@@H]2Cc2ccc(OCCc3ccccc3Cl)c(OC)c2)cc1OC | 0.24
COc1ccc(C[C@H]2COC(=O)[C@@H]2Cc2ccc(OC(=O)c3ccco3)c(OC)c2)cc1OC | 0.69
COc1ccc(C[C@H]2COC[C@@H]2Cc2ccc(OCCc3ccc(F)cc3)c(OC)c2)cc1OC | 0.97
COc1ccc(C(=O)Oc2ccc(C[C@H]3C(=O)OC[C@@H]3Cc3ccc(OC)c(OC)c3)cc2OC)cc1 | 0.46
COc1ccc(C[C@H]2COC(=O)[C@@H]2Cc2ccc(OC(C)C)c(OC)c2)cc1OC | 0.2
CCC(=O)Oc1ccc(C[C@H]2C(=O)OC[C@@H]2Cc2ccc(OC)c(OC)c2)cc1OC | 0.92
COc1ccc(C[C@H]2COC[C@@H]2Cc2ccc(OC(=O)c3ccc(OC)c(OC)c3)c(OC)c2)cc1OC | 0.82
COc1ccc(C[C@H]2COC(=O)[C@@H]2Cc2ccc(OCCc3ccc4c(c3)OCO4)c(OC)c2)cc1OC | 0.28
CCCC(=O)Oc1ccc(C[C@H]2C(=O)OC[C@@H]2Cc2ccc(OC)c(OC)c2)cc1OC | 0.94
COc1ccc(C[C@H]2COC[C@@H]2Cc2ccc(OCC(=O)c3ccc(OC)c(OC)c3)c(OC)c2)cc1OC | 0.66
COc1ccc(C[C@H]2COC[C@@H]2Cc2ccc(OC(=O)c3ccc(F)cc3)c(OC)c2)cc1OC | 0.37
COc1ccc(CC(=O)Oc2ccc(C[C@H]3COC[C@@H]3Cc3ccc(OC)c(OC)c3)cc2OC)cc1OC | 0.83
COc1ccc(CCOc2ccc(C[C@H]3COC[C@@H]3Cc3ccc(OC)c(OC)c3)cc2OC)cc1 | 0.9
COc1ccc(CCCOc2ccc(C[C@H]3COC[C@@H]3Cc3ccc(OC)c(OC)c3)cc2OC)cc1OC | 0.97
COc1cc(CCOc2ccc(C[C@H]3C(=O)OC[C@@H]3Cc3ccc(OC)c(OC)c3)cc2OC)cc(OC)c1 | 0.73
COc1ccc(C[C@H]2COC(=O)[C@@H]2Cc2ccc(OCCc3ccc(Cl)cc3)c(OC)c2)cc1OC | 0.26
COc1ccc(C[C@H]2COC[C@@H]2Cc2ccc(OCCc3ccc(Cl)cc3)c(OC)c2)cc1OC | 0.79
